# According to paper PMC8277203 (The Journal of Clinical Endocrinology and Metabolism, 2021):
# Tests used:
# Assay type in all cases: in vivo, human
# [1] = Plasma avexitide pharmacokinetics at end of each 14-day treatment period
# Method in brief: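 Plasma for drug concentration was drawn at the end of each 14-day SC regimen (30 mg every 12 h; 60 mg each morning) on days 29 and 43. Sampling times were −90, 0, 60, 180 and 330 min […], with the trough taken immediately before the −90 min dose. C0, Cmax and AUC0-t were summarised descriptively.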
# [2] = tested on: patients with postbariatric hypoglycemia (PBH); experiment: Outpatient blinded continuous glucose monitoring; details: for No. events <54 mg/dL 8 AM-12 AM, mean value (SD) / No. events <54 mg/dL 12 AM-8 AM, mean value (SD): CGM, sustained at least 15 minutes, normalized to 14 days; for No. events <54 mg/dL 8 AM-12 AM, mean value (SD) / No. events <54 mg/dL 12 AM-8 AM, mean value (SD) / % Time <54 mg/dL 8 AM-12 AM, mean value (SD) / % Time >250 mg/dL 24 hours, mean value (SD): N = 17; for % Time <54 mg/dL 8 AM-12 AM, mean value (SD) / % Time >250 mg/dL 24 hours, mean value (SD): percentage of CGM values
# Method in brief: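 Blinded CGM was worn at home through three 14-day periods (placebo, then SC test compound 30 mg twice daily or 60 mg once daily), with two injections daily for blinding. Read-outs were % CGM values <54 mg/dL (8 am–12 am or 12 am–8 am) or >250 mg/dL, normalised to 14 days. LS means were placebo-adjusted by mixed-effect model (treatment, sequence, period fixed; subject within sequence random).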
# [3] = tested on: patients with postbariatric hypoglycemia (PBH); experiment: Mixed-meal tolerance testing; details: for GLP-1, AUC(0–180), mean value (SD) / Glucagon, AUC(0–180), mean value (SD) / Glucose, AUC(0–180), mean value (SD) / GLP-1, fasting, mean value (SD) / GLP-1, peak, mean value (SD) / Glucagon, fasting, mean value (SD) / Glucagon, peak, mean value (SD) / Glucose, AUC(peak:nadir), mean value (SD) / Glucose, fasting, mean value (SD) / Glucose, peak, mean value (SD) / Insulin, fasting, mean value (SD) / Glucose, nadir (primary endpoint), mean value (SD) / Insulin, peak (secondary endpoint), mean value (SD): 14 days, N = 17; for GLP-1, AUC(0–180), mean value (SD) / Glucagon, AUC(0–180), mean value (SD) / Glucose, AUC(0–180), mean value (SD): 0 to 180 minutes; for Glucose, nadir (primary endpoint), mean value (SD): postprandial plasma, within 3 hours of MMTT; for Insulin, peak (secondary endpoint), mean value (SD): postprandial; for Participants requiring rescue during MMTT: vs 47% with placebo
# Method in brief: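 Crossover design: 18 female patients got SC placebo for 14 days, then the test compound at 30 mg every 12 h and 60 mg each morning for 14 days each, in random order. After an overnight fast, each period ended with a 180-min MMTT: 64 g carbohydrate drink over 10 min. Plasma glucose, insulin, C-peptide, GLP-1 and glucagon were sampled every 15 min. Rescue was IV dextrose (point-of-care glucose ≤50 mg/dL with neuroglycopenic symptoms, or ≤40 mg/dL).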
# [4] = tested on: patients with postbariatric hypoglycemia (PBH); experiment: Safety: treatment-emergent adverse events, laboratory and physical findings
# [5] = tested on: patients with postbariatric hypoglycemia (PBH); experiment: Outpatient hypoglycemia captured by SMBG/eDiary; details: for Rate of Level 2 hypoglycemia, mean value (SD): SMBG <54 mg/dL; for Rate of Level 2 hypoglycemia, mean value (SD) / Rate of Level 1 hypoglycemia, mean value (SD): episodes normalized to 14 days, N = 17; for Rate of Level 1 hypoglycemia, mean value (SD): SMBG <70 mg/dL
# Method in brief: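 Outpatients logged each hypoglycaemic episode in an eDiary, using a glucometer (SMBG) over each 14-day period. Entries were symptoms, lowest SMBG, treatment, need for assistance, and postprandial or not. Levels were defined as Level 1 SMBG <70 mg/dL, Level 2 <54 mg/dL, and Level 3 needing another person's assistance. Rate was distinct episodes divided by days, normalised to 14 days. Placebo-adjusted LS means came from a mixed-effect model.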
# [6] = plasma, end of each 14-day treatment period, SC
# [7] = avexitide 30 mg twice daily SC, MMTT
# [8] = avexitide 30 mg twice daily, MMTT
# [9] = avexitide 60 mg once daily SC, MMTT
# [10] = avexitide 60 mg once daily, MMTT
substance,measurement,setting,value
exendin (9-39) [Avexitide],Evidence of systemic plasma exposure,[1]; both dosing regimens,observed in all patients
same,"Mean (AUC0-t) exposure, higher for 60 mg once daily than 30 mg twice daily",[1]; [6],40%
same,"Peak (Cmax) exposure, higher for 60 mg once daily than 30 mg twice daily",[1]; [6],72%
same,"No. events <54 mg/dL 8 AM-12 AM, mean value (SD)",[2]; avexitide 30 mg twice daily SC,2.82 (3.00)
same,"No. events <54 mg/dL 12 AM-8 AM, mean value (SD)",[2]; avexitide 30 mg twice daily SC,2.34 (3.03)
same,"% Time <54 mg/dL 8 AM-12 AM, mean value (SD)",[2]; avexitide 30 mg twice daily SC,0.99 (1.12) %
same,"% Time >250 mg/dL 24 hours, mean value (SD)",[2]; avexitide 30 mg twice daily SC,0.99 (1.34) %
same,Reduction of mean percent time with glucose <54 mg/dL,"[2]; avexitide 30 mg twice daily, blinded CGM",50%
same,"No. events <54 mg/dL 8 AM-12 AM, mean value (SD)",[2]; avexitide 60 mg once daily SC,3.46 (2.48)
same,"No. events <54 mg/dL 12 AM-8 AM, mean value (SD)",[2]; avexitide 60 mg once daily SC,3.56 (4.18)
same,"% Time <54 mg/dL 8 AM-12 AM, mean value (SD)",[2]; avexitide 60 mg once daily SC,1.49 (1.70) %
same,"% Time >250 mg/dL 24 hours, mean value (SD)",[2]; avexitide 60 mg once daily SC,0.85 (0.98) %
same,Reduction of mean percent time with glucose <54 mg/dL,"[2]; avexitide 60 mg once daily, blinded CGM",24%
same,Percent time with glucose >250 mg/dL,"[2]; blinded CGM, across treatment groups",less than 1%
same,Fewer participants requiring rescue during MMTT compared with placebo,[3]; avexitide 30 mg twice daily,50%
same,"GLP-1, AUC(0–180), mean value (SD)",[3]; [7],330.8 (140.5) h×mg/dL
same,"Glucagon, AUC(0–180), mean value (SD)",[3]; [7],466.7 (131.2) h × mg/dL
same,"Glucose, AUC(0–180), mean value (SD)",[3]; [7],320.0 (89.5) h × mg/dL
same,"GLP-1, fasting, mean value (SD)",[3]; [7],12.7 (3.4) pg/mL
same,"GLP-1, peak, mean value (SD)",[3]; [7],413.3 (193.6) pg/mL
same,"Glucagon, fasting, mean value (SD)",[3]; [7],156.3 (0) pg/mL
same,"Glucagon, peak, mean value (SD)",[3]; [7],196.7 (49.8) pg/mL
same,"Glucose, AUC(peak:nadir), mean value (SD)",[3]; [7],192.3 (91.9) h × mg/dL
same,"Glucose, fasting, mean value (SD)",[3]; [7],87.5 (6.0) mg/dL
same,"Glucose, peak, mean value (SD)",[3]; [7],218.2 (45.2) mg/dL
same,"Insulin, fasting, mean value (SD)",[3]; [7],4.5 (2.7) μIU/mL
same,"Glucose, nadir (primary endpoint), mean value (SD)",[3]; avexitide 30 mg twice daily SC,57.1 (16.5) mg/dL
same,"Insulin, peak (secondary endpoint), mean value (SD)",[3]; [7],349.5 (156.9) μIU/mL
same,AUC glucose concentrations higher than placebo,[3]; [8],12%
same,Increase of mean plasma glucose nadir compared with placebo,[3]; [8],21%
same,LS mean postprandial insulin peak lower than with placebo,[3]; [8],104.53 μIU/mL
same,Reduction of peak insulin compared with placebo,[3]; [8],23%
same,Participants requiring rescue during MMTT,[3]; avexitide 30 mg twice daily,24%
same,Fewer participants requiring rescue during MMTT compared with placebo,[3]; avexitide 60 mg once daily,75%
same,"GLP-1, AUC(0–180), mean value (SD)",[3]; [9],351.1 (127.5) h×mg/dL
same,"Glucagon, AUC(0–180), mean value (SD)",[3]; [9],484.1 (96.7) h × mg/dL
same,"Glucose, AUC(0–180), mean value (SD)",[3]; [9],338.1 (80.7) h × mg/dL
same,"GLP-1, fasting, mean value (SD)",[3]; [9],12.7 (4.6) pg/mL
same,"GLP-1, peak, mean value (SD)",[3]; [9],397.1 (150.2) pg/mL
same,"Glucagon, fasting, mean value (SD)",[3]; [9],156.8 (2.2) pg/mL
same,"Glucagon, peak, mean value (SD)",[3]; [9],182.9 (35.9) pg/mL
same,"Glucose, AUC(peak:nadir), mean value (SD)",[3]; [9],204.6 (86.3) h × mg/dL
same,"Glucose, fasting, mean value (SD)",[3]; [9],84.6 (4.2) mg/dL
same,"Glucose, peak, mean value (SD)",[3]; [9],224.5 (47.3) mg/dL
same,"Insulin, fasting, mean value (SD)",[3]; [9],4.1 (2.6) μIU/mL
same,"Glucose, nadir (primary endpoint), mean value (SD)",[3]; avexitide 60 mg once daily SC,59.2 (16.1) mg/dL
same,"Insulin, peak (secondary endpoint), mean value (SD)",[3]; [9],357.2 (190.9) μIU/mL
same,AUC glucose concentrations higher than placebo,[3]; [10],18%
same,Increase of mean plasma glucose nadir compared with placebo,[3]; [10],26%
same,LS mean postprandial insulin peak lower than with placebo,[3]; [10],96.29 μIU/mL
same,Reduction of peak insulin compared with placebo,[3]; [10],21%
same,Participants requiring rescue during MMTT,[3]; avexitide 60 mg once daily,12%
same,Postprandial concentrations of GLP-1 and glucagon relative to placebo,"[3]; both avexitide treatment regimens, MMTT",significantly higher
same,"Influence on fasting insulin, GLP-1, or glucagon","[3]; both dosing regimens, MMTT",no influence
same,"Serious adverse event (presyncope), reported as unrelated to study drug and self-limited",[4]; avexitide 60 mg once daily,1
same,"Changes in vital signs, body weight, hematology or chemistry",[4]; both dosing regimens,No clinically significant changes
same,Patient withdrawals,[4]; both dosing regimens,no patient withdrawals
same,Treatment-related serious adverse events,[4]; both dosing regimens,no treatment-related serious adverse events
same,Tolerability,"[4]; both dosing regimens, 28 days",well tolerated
same,Reduction of rate of SMBG <54 mg/dL (Level 2 hypoglycemia) compared with placebo,[5]; avexitide 30 mg twice daily,40%
same,Reduction of rate of SMBG <70 mg/dL (Level 1 hypoglycemia) compared with placebo,[5]; avexitide 30 mg twice daily,30%
same,Reduction of rate of severe hypoglycemia (Level 3) events,[5]; avexitide 30 mg twice daily,23%
same,"Rate of Level 2 hypoglycemia, mean value (SD)",[5]; avexitide 30 mg twice daily SC,1.21 (1.65)
same,"Rate of Level 1 hypoglycemia, mean value (SD)",[5]; avexitide 30 mg twice daily SC,2.81 (2.13)
same,Reduction of rate of SMBG <54 mg/dL (Level 2 hypoglycemia) compared with placebo,[5]; avexitide 60 mg once daily,60%
same,Reduction of rate of SMBG <70 mg/dL (Level 1 hypoglycemia) compared with placebo,[5]; avexitide 60 mg once daily,61%
same,Reduction of rate of severe hypoglycemia (Level 3) events,[5]; avexitide 60 mg once daily,56%
same,"Rate of Level 2 hypoglycemia, mean value (SD)",[5]; avexitide 60 mg once daily SC,0.81 (0.88)
same,"Rate of Level 1 hypoglycemia, mean value (SD)",[5]; avexitide 60 mg once daily SC,1.56 (1.27)
